The values that follow come from ChEMBL document CHEMBL1671856, “Chemical target validation studies of aminopeptidase in malaria parasites using alpha-aminoalkylphosphonate and phosphonopeptide inhibitors” (Antimicrob Agents Chemother, 2008).

Assay [1] concerns Plasmodium falciparum. In words: Antimalarial activity against Plasmodium falciparum 3D7 infected in O-positive human erythrocytes after 72 hrs. Format: functional, organism-based. Particulars: 3D7, 72 h. Summed up: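 Asynchronous asexual blood-stage P. falciparum 3D7 were cultured in O+ erythrocytes and exposed to compounds for 72 h. Growth was read by the spectrophotometric parasite lactate dehydrogenase absorbance assay. IC50 values were determined graphically from dose-response curves.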

Assay [2] has as its target T1, Leucine aminopeptidase (Plasmodium falciparum 3D7) (UniProt Q8IL11).
T1 sequence (whole entry): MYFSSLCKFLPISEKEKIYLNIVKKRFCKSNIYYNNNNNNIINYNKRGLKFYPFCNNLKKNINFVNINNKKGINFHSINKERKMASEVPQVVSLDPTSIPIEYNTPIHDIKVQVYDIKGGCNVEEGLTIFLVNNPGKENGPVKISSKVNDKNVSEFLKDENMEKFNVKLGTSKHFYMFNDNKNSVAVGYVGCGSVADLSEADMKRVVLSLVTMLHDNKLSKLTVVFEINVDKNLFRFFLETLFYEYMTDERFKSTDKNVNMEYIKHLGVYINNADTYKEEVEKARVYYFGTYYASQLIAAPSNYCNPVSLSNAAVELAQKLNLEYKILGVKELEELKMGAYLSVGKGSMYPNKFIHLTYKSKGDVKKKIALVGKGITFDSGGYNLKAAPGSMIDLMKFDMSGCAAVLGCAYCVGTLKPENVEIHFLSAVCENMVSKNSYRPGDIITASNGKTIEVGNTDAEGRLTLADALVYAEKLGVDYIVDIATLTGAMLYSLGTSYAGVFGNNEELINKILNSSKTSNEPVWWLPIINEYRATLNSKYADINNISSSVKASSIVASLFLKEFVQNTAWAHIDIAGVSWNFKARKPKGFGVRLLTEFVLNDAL
In words: Inhibition of leucyl aminopeptidase activity in Plasmodium falciparum 3D7 at 10 uM using Leu-AMC as a substrate by spectrophotometer. Summed up:
(§1)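 Cytosolic extract came from free parasites released from infected erythrocytes, then three freeze-thaw cycles and centrifugation at 12,000 x g, 4°C, 20 min. Extract (25 µg/ml final) was preincubated with 0.1 or 10 µM inhibitor in 50 mM Tris-Cl pH 8.0, with or without 1 mM CoCl2, for 15 min at 37°C. Leu-AMC or Ala-AMC (10 µM final) was added. AMC release was read over 30 min (ex 370/em 440 nm).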

In assay [3] the target is T1, Leucine aminopeptidase (Plasmodium falciparum 3D7). Description: Inhibition of leucyl aminopeptidase activity in Plasmodium falciparum 3D7 at 0.1 uM using Leu-AMC as a substrate by spectrophotometer. Summed up:
as §1

For assay [4], the system named is Plasmodium falciparum. Description: Inhibition of alanyl aminopeptidase activity in Plasmodium falciparum 3D7 at 10 uM using Ala-AMC as a substrate by spectrophotometer. Summed up:
as §1

Assay [5] has as its system Plasmodium falciparum. Description: Inhibition of alanyl aminopeptidase activity in Plasmodium falciparum 3D7 at 0.1 uM using Ala-AMC as a substrate by spectrophotometer. Summed up:
as §1

A short description of assay [6]: Inhibition of porcine kidney leucyl aminopeptidase. More on the design: species or system Sus scrofa.
Another assay deals with T2, Aminopeptidase N (Sus scrofa, UniProt P15145).
T2 sequence (P15145 whole entry): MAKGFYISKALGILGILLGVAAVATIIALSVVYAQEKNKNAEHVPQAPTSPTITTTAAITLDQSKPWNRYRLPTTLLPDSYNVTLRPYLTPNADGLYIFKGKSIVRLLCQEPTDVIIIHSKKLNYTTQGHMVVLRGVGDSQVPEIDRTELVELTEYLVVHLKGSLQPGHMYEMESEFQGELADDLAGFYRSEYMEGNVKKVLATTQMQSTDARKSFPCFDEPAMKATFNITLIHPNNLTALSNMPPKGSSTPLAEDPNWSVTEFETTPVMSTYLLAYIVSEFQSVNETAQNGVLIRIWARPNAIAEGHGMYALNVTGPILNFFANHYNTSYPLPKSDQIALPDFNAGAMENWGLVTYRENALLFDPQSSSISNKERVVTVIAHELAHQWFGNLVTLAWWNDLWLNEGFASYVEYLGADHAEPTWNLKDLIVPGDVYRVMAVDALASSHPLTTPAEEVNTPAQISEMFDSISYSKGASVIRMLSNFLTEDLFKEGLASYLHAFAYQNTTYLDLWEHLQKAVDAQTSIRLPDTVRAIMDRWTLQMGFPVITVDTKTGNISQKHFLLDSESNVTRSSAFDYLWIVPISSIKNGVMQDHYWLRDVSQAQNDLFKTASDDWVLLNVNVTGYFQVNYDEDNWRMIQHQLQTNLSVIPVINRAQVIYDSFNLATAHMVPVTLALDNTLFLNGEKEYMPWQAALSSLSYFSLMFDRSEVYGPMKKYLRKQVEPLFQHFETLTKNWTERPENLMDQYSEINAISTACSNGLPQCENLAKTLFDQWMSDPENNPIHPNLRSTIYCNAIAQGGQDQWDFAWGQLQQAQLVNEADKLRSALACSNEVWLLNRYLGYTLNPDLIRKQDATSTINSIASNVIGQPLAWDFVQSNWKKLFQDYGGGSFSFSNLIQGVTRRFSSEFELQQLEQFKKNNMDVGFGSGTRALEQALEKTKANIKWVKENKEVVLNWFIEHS
In words: Inhibition of pig kidney microsomal aminopeptidase N.

Assay [7] concerns the target T1, Leucine aminopeptidase (Plasmodium falciparum 3D7). In words: Inhibition of leucyl aminopeptidase activity in Plasmodium falciparum 3D7 at 10 uM using Leu-AMC as a substrate by spectrophotometer in presence of 1 mM CoCl2.
Assay [8] shares this target. In words: Inhibition of leucyl aminopeptidase activity in Plasmodium falciparum 3D7 at 0.1 uM using Leu-AMC as a substrate by spectrophotometer in presence of 1 mM CoCl2.
The target is the same in assay [9]. In words: Inhibition of leucyl aminopeptidase activity in Plasmodium falciparum 3D7 harboring tPfAP-M17 gene at 0.1 uM using Leu-AMC as a substrate by spectrophotometer in presence of 1 mM CoCl2.

pIC50, pKi: −log10 of the molar value.

Regarding `NC(CCCCc1ccccc1)P(=O)(O)O` (racemic), the pIC50 – broadly, the negative decadic logarithm of the IC50, by convention in mol/L – in the assay with Plasmodium falciparum [1] is 4.66. Besides, the inhibition (in general, the share of the control response that was lost under treatment) in [2] was determined as 97%; in assay [3], 28%; in assay [7] it was 92%; in assay [8], 25%; in assay [9], 61%. Also, the inhibition at 10 µM in the assay with Plasmodium falciparum [4] came to 97%. In addition, the inhibition at 0.1 µM in the assay on Plasmodium falciparum [5] turned out to be 28%. The pKi (in general, the negative decadic logarithm of the Ki, by convention in mol/L) is 6.48 in assay [6] and 5.43 at Aminopeptidase N.
In the assay with Plasmodium falciparum [1], `NC(CCc1ccccc1)P(=O)(O)O` (racemic) had a negative logarithm of the IC50 (pIC50) of 4.66. Also, the inhibition in assay [2] amounted to 93%; in assay [3] it was 15%; in [7] it was 92%; in assay [8], 41%; in assay [9], 27%. In addition, the inhibition at 10 µM with Plasmodium falciparum [4] is 95%. At 0.1 µM the inhibition in the assay with Plasmodium falciparum [5] was 15%. For the same compound, in assay [6], the pKi is 6.85.
Consider `NC(CC1CCCCC1)P(=O)(O)O` (racemic), for which the pIC50 in the assay on Plasmodium falciparum [1] is 3.92. Further, the inhibition in [2] is 27%; in assay [3], 3%; in [7] it was 69%; in [8], 21%. In the assay with Plasmodium falciparum [4], this compound showed an inhibition at 10 µM of 20%. In the assay on Plasmodium falciparum [5], this compound showed an inhibition at 0.1 µM of 0%. For the same compound, the pKi in assay [6] is 6.12; on Aminopeptidase N, 4.26.
Compound `NC(CCCC1CCCCC1)P(=O)(O)O` (racemic) showed a negative logarithm of the IC50 (pIC50) in the assay on Plasmodium falciparum [1] of 4.85. For the same compound, the inhibition in assay [2] came to 95%; in assay [3], 17%; in assay [7], 91%; in [8] it was 51%; in assay [9] it was 34%. Further, 10 µM produced 95% inhibition with Plasmodium falciparum [4]. In the assay on Plasmodium falciparum [5], this compound had an inhibition at 0.1 µM of 15%. Moreover, the pKi in assay [6] was 5.02; on Aminopeptidase N, 4.38.
As for `CC(C)C[C@H](NC(=O)[C@@H](O)[C@H](N)Cc1ccccc1)C(=O)O` [UBENIMEX], the inhibition stood at 98% in assay [2]; 33% in assay [3]; 93% in [7]; 6% in [8]; 47% in assay [9]. For the same compound, in the assay on Plasmodium falciparum [4], the inhibition at 10 µM is 97%. In the assay with Plasmodium falciparum [5], this compound registered an inhibition at 0.1 µM of 29%.
`N[C@@H](C1CCCCC1)P(=O)(O)O` had a negative-log IC50 (pIC50) in the assay on Plasmodium falciparum [1] of 4.27. The inhibition in [2] is 12%; in assay [3], 0%; in [7] it was 67%; in assay [8], 50%. In addition, in the assay with Plasmodium falciparum [4], the inhibition at 10 µM amounted to 8%. Moreover, the inhibition at 0.1 µM in the assay with Plasmodium falciparum [5] amounted to 2%. Also, the pKi in assay [6] is 5.10; on Aminopeptidase N, 3.79.
Compound `NC(CCC1CCCCC1)P(=O)(O)O` (racemic) gave a pIC50 in the assay with Plasmodium falciparum [1] of 4.82. The inhibition in assay [2] was 94%; in assay [3], 17%; in [7] it was 91%; in [8], 43%; in assay [9], 67%. In the assay with Plasmodium falciparum [4], this compound registered an inhibition at 10 µM of 94%. Also, testing at 0.1 µM with Plasmodium falciparum [5] gave an inhibition of 13%. Also, the pKi is 6.68 in assay [6] and 4.43 on Aminopeptidase N.
